From ChEMBL document CHEMBL4339192, “De Novo Designed Amphipathic α-Helical Antimicrobial Peptides Incorporating Dab and Dap Residues on the Polar Face To Treat the Gram-Negative Pathogen, Acinetobacter baumannii” (J Med Chem, 2019)
Where a SMILES comes first, the peptide text is derived from it. Bridges are numbered along the chain shown (N, C = ends). [ ]: non-standard residue; d: D form. The star is where a group is joined. X1 = CC[C@H](C)CCCCC(=O)*; Dab = NCC[C@H](N)C(=O)O

What was measured:
Type in all cases: functional
Acinetobacter baumannii [1] = assay: Antibacterial activity against Acinetobacter baumannii 649 measured after 24 hrs by microtiter dilution method; settings: Acinetobacter baumannii, 649, 24 h
In short: (§1)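 Broth microdilution in Mueller-Hinton (MH) medium. […] Plates were incubated 24 h at 37 °C. MIC was the lowest peptide concentration that inhibited growth, based on three sets of replicates.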

Acinetobacter baumannii [2] = assay: Antibacterial activity against polymyxin B/colistin-resistant Acinetobacter baumannii M89951 measured after 24 hrs by microtiter dilution method; in short: as §1
Acinetobacter baumannii [3] = assay: Antibacterial activity against Acinetobacter baumannii 649 measured after 24 hrs in presence of 25% human serum by microtiter dilution method; settings: Acinetobacter baumannii, 649, 24 h
In short: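 Blood strain 649 was tested by MH broth microdilution with and without 25% (v/v) human serum added to the medium. The test used a final inoculum of 5 × 10^5 cfu/mL and incubation at 37 °C. The ratio is the MIC in serum over the MIC in MH alone.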

Acinetobacter baumannii [4] = assay: Antibacterial activity against Acinetobacter baumannii isolate 1035166 measured after 24 hrs by microtiter dilution method; settings: isolate 1035166, 24 h; in short: as §1
Acinetobacter baumannii [5] = assay: Antibacterial activity against polymyxin B/colistin-resistant Acinetobacter baumannii M89952 measured after 24 hrs by microtiter dilution method; in short: as §1
Acinetobacter baumannii [6] = assay: Antibacterial activity against Acinetobacter baumannii isolate 1018887 measured after 24 hrs by microtiter dilution method; settings: isolate 1018887, 24 h; in short: as §1
Acinetobacter baumannii [7] = assay: Antibacterial activity against Acinetobacter baumannii isolate 952654 measured after 24 hrs by microtiter dilution method; settings: isolate 952654, 24 h; in short: as §1
Acinetobacter baumannii [8] = assay: Antibacterial activity against Acinetobacter baumannii isolate 961997 measured after 24 hrs by microtiter dilution method; settings: isolate 961997, 24 h; in short: as §1
Acinetobacter baumannii [9] = assay: Antibacterial activity against Acinetobacter baumannii isolate 1001611 measured after 24 hrs by microtiter dilution method; settings: isolate 1001611, 24 h; in short: as §1
Acinetobacter baumannii [10] = assay: Antibacterial activity against Acinetobacter baumannii isolate 963659 measured after 24 hrs by microtiter dilution method; settings: isolate 963659, 24 h; in short: as §1
Acinetobacter baumannii [11] = assay: Antibacterial activity against polymyxin B/colistin-resistant Acinetobacter baumannii M89941 measured after 24 hrs by microtiter dilution method; in short: as §1
Acinetobacter baumannii [12] = assay: Antibacterial activity against polymyxin B/colistin-resistant Acinetobacter baumannii M89953 measured after 24 hrs by microtiter dilution method; in short: as §1
Acinetobacter baumannii [13] = assay: Antibacterial activity against polymyxin B/colistin-resistant Acinetobacter baumannii M89949 measured after 24 hrs by microtiter dilution method; in short: as §1
Acinetobacter baumannii [14] = assay: Antibacterial activity against Acinetobacter baumannii isolate 9383370 measured after 24 hrs by microtiter dilution method; settings: isolate 9383370, 24 h; in short: as §1
Acinetobacter baumannii [15] = assay: Antibacterial activity against Acinetobacter baumannii isolate 981650 measured after 24 hrs by microtiter dilution method; settings: isolate 981650, 24 h; in short: as §1
Acinetobacter baumannii [16] = assay: Antibacterial activity against Acinetobacter baumannii isolate 1035794 measured after 24 hrs by microtiter dilution method; settings: isolate 1035794, 24 h; in short: as §1
Acinetobacter baumannii [17] = assay: Antibacterial activity against Acinetobacter baumannii isolate 1021371 measured after 24 hrs by microtiter dilution method; settings: isolate 1021371, 24 h; in short: as §1
Acinetobacter baumannii [18] = assay: Antibacterial activity against Acinetobacter baumannii isolate 968886 measured after 24 hrs by microtiter dilution method; settings: isolate 968886, 24 h; in short: as §1
Acinetobacter baumannii [19] = assay: Antibacterial activity against Acinetobacter baumannii isolate 1002956 measured after 24 hrs by microtiter dilution method; settings: isolate 1002956, 24 h; in short: as §1
Acinetobacter baumannii [20] = assay: Antibacterial activity against polymyxin B/colistin-resistant Acinetobacter baumannii M89963 measured after 24 hrs by microtiter dilution method; in short: as §1
Acinetobacter baumannii [21] = assay: Antibacterial activity against Acinetobacter baumannii isolate 1010245 measured after 24 hrs by microtiter dilution method; settings: isolate 1010245, 24 h; in short: as §1
Acinetobacter baumannii [22] = assay: Antibacterial activity against polymyxin B/colistin-resistant Acinetobacter baumannii M89955 measured after 24 hrs by microtiter dilution method; in short: as §1
Acinetobacter baumannii [23] = assay: Antibacterial activity against Acinetobacter baumannii isolate 977751 measured after 24 hrs by microtiter dilution method; settings: isolate 977751, 24 h; in short: as §1
Acinetobacter baumannii [24] = assay: Antibacterial activity against Acinetobacter baumannii isolate 1017395 measured after 24 hrs by microtiter dilution method; settings: isolate 1017395, 24 h; in short: as §1
Acinetobacter baumannii [25] = assay: Antibacterial activity against Acinetobacter baumannii isolate 965463 measured after 24 hrs by microtiter dilution method; settings: isolate 965463, 24 h; in short: as §1
Acinetobacter baumannii [26] = assay: Antibacterial activity against Acinetobacter baumannii isolate 964304 measured after 24 hrs by microtiter dilution method; settings: isolate 964304, 24 h; in short: as §1
Acinetobacter baumannii [27] = assay: Antibacterial activity against Acinetobacter baumannii isolate 1010282 measured after 24 hrs by microtiter dilution method; settings: isolate 1010282, 24 h; in short: as §1

Measured: MIC

CC(=O)N[C@H](CCCCN)C(=O)N[C@H](CC(C)C)C(=O)N[C@H](CCCCN)C(=O)N[C@H](CO)C(=O)N[C@H](CC(C)C)C(=O)N[C@H](CC(C)C)C(=O)N[C@H](CCCCN)C(=O)N[C@@H](C(=O)N[C@H](CC(C)C)C(=O)N[C@H](CO)C(=O)N[C@H](CCCCN)C(=O)N[C@H](C)C(=O)N[C@H](CCCCN)C(=O)N[C@H](C)C(=O)N[C@H](C)C(=O)N[C@H](CCCCN)C(=O)N[C@H](CC(C)C)C(=O)N[C@H](CCCCN)C(=O)N[C@@H](C(=O)N[C@H](CC(C)C)C(=O)N[C@H](CC(C)C)C(=O)N[C@H](CCCCN)C(=O)N[C@H](C)C(=O)N[C@H](CC(C)C)C(=O)N[C@H](CO)C(=O)N[C@H](CCCCN)C(N)=O)[C@H](C)O)[C@H](C)O (Ac-[dK][dL][dK][dS][dL][dL][dK][dT][dL][dS][dK][dA][dK][dA][dA][dK][dL][dK][dT][dL][dL][dK][dA][dL][dS][dK]-NH2)
1.4 µM: Acinetobacter baumannii [8] | Acinetobacter baumannii [26]
0.7 µM: Acinetobacter baumannii [4] | Acinetobacter baumannii [5]; M89952, 24 h | Acinetobacter baumannii [6] | Acinetobacter baumannii [7] | Acinetobacter baumannii [9] | Acinetobacter baumannii [10] | Acinetobacter baumannii [12]; M89953, 24 h | Acinetobacter baumannii [13]; M89949, 24 h | Acinetobacter baumannii [14] | Acinetobacter baumannii [15] | Acinetobacter baumannii [16] | Acinetobacter baumannii [17] | Acinetobacter baumannii [18] | Acinetobacter baumannii [20]; M89963, 24 h | Acinetobacter baumannii [21] | Acinetobacter baumannii [24] | Acinetobacter baumannii [25] | Acinetobacter baumannii [27]
0.3 µM: Acinetobacter baumannii [1] | Acinetobacter baumannii [2]; M89951, 24 h | Acinetobacter baumannii [3] | Acinetobacter baumannii [11]; M89941, 24 h | Acinetobacter baumannii [19] | Acinetobacter baumannii [22]; M89955, 24 h | Acinetobacter baumannii [23]

COLISTIN
> 28 µM: Acinetobacter baumannii [2] | Acinetobacter baumannii [5] | Acinetobacter baumannii [11] | Acinetobacter baumannii [12] | Acinetobacter baumannii [13] | Acinetobacter baumannii [20] | Acinetobacter baumannii [22]

CC[C@H](C)CCCCC(=O)N[C@@H](CCN)C(=O)N[C@H](C(=O)N[C@@H](CCN)C(=O)N[C@H]1CCNC(=O)[C@H]([C@@H](C)O)NC(=O)[C@H](CCN)NC(=O)[C@H](CCN)NC(=O)[C@H](CC(C)C)NC(=O)[C@@H](Cc2ccccc2)NC(=O)[C@H](CCN)NC1=O)[C@@H](C)O (X1-[Dab]T[Dab][Dab][Dab][dF]L[Dab][Dab]T; lactam 4-C)
> 25 µM: Acinetobacter baumannii [2]; M89951, 24 h | Acinetobacter baumannii [5]; M89952, 24 h | Acinetobacter baumannii [11]; M89941, 24 h | Acinetobacter baumannii [12]; M89953, 24 h | Acinetobacter baumannii [13]; M89949, 24 h | Acinetobacter baumannii [20]; M89963, 24 h | Acinetobacter baumannii [22]; M89955, 24 h
